Converted amounts (≈) assume the structure as drawn.
Legend:
Trypanosoma cruzi [1] = assay: Trypanosomicidal activity against axenic epimastigote stage of Trypanosoma cruzi Tulahuen 2 assessed as growth inhibition; format: functional, organism-based
Outline: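 Tulahuen 2 epimastigotes grown axenically at 28 °C in BHI-tryptose with 5% FCS, harvested late log phase, 3×10^6/mL in 24-well plates. Compound added from DMSO stock (≤1% DMSO). Growth as A590 at day 0 and day 5; % inhibition from blank-corrected absorbances; ID50 = concentration halving absorbance relative to untreated controls.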

[2] = Selectivity index, ratio of IC50 for mouse J774.1 cells to IC50 for amastigote stage of Trypanosoma cruzi Tulahuen C4; format: toxicity; conditions: read-out: Ratio IC50
Trypanosoma cruzi [3] = assay: Trypanosomicidal activity against amastigote stage of Trypanosoma cruzi Tulahuen C4 transfected with beta-D-galactosidase infected in african green monkey Vero cells assessed as growth inhibition incubated 5 days prior to beta-D-galactopyranoside addition measured after 4 to 5 hrs by colorimetric assay; format: functional, organism-based
Outline: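 VERO monolayer in phenol red-free RPMI 1640 with 10% FCS, infected with 5×10^4 LacZ-transfected Tulahuen C4 trypomastigotes/well, 24 h at 37 °C, 5% CO2. Compounds added for 5 days. CPRG substrate added, 4–5 h at 37 °C, A570. Actives (>50% inhibition) retested in duplicate at 10.0–0.16; IC50 by logarithmic regression versus untreated control.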

[4] = Selectivity index, ratio of IC50 for mouse J774.1 cells to MIC for Mycobacterium tuberculosis H37Rv; format: functional
Outline: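 Cytotoxicity: J774.1 macrophages in DMEM with 4 mM L-glutamine and 10% heat-inactivated FCS, seeded at 5 × 10^4/well, attached 48 h at 37 °C, 5% CO2. Exposed 48 h to 12.5–400.0 µM compound or vehicle. MTT at 0.1 mg/mL final for 3 h, formazan dissolved in DMSO/glycine buffer pH 10.5, A560 read. IC50 by linear regression, divided by the MIC against the same MTB strain.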

[5] = test system: Mycobacterium tuberculosis; assay: Antimycobacterial activity against Mycobacterium tuberculosis H37Rv assessed as growth inhibition after 5 days by MTT assay; format: functional; conditions: 120 h
Outline: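 MTB inoculum made from 20–30-day slant growth in Tween 80/0.2% BSA, adjusted to McFarland No. 1, then diluted in 7H9GC broth (Middlebrook 7H9, glycerol, Casitone, OADC). Final inoculum about 1.2 × 10^6 CFU/mL. Compounds taken from DMSO stock to final 0.4–25 in broth, with a DMSO control. Plates run 5 days at 37 °C, then tetrazolium (MTT)–Tween 80 added for a further 24 h at 37 °C. Read-out is MIC.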

[6] = Cytotoxicity against mouse J774.1 cells assessed as cell viability after 48 hrs by MTT assay; format: cell-based; conditions: J774.1, 48 h
Outline: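 J774.1 macrophages in DMEM with 4 mM L-glutamine and 10% heat-inactivated FCS, 5×10^4 cells/well, attached 48 h at 37 °C, 5% CO2. Exposed 48 h to compounds (12.5–400.0 µM) or vehicle. MTT 0.1 mg/mL final, 3 h at 37 °C; formazan dissolved in DMSO/glycine buffer pH 10.5, A560. IC50 by linear regression versus solvent control.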

Leishmania amazonensis = assay: Leishmanicidal activity against axenic amastigote stage of Leishmania amazonensis MHOM/BR/76/LTB-012 assessed as growth inhibition after 72 hrs by MTT assay; format: functional, organism-based; conditions: MHOM/BR/76/LTB-012, 72 h
Outline: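 L. amazonensis axenic amastigotes (MHOM/BR/76/LTB-012), weekly passages in MAA/20 at 32 °C, 5% CO2. Seeded in 96-well plates; compounds in DMSO at 100 to 1 final, 72 h. MTT added for 4 h, stopped with 50% isopropanol–10% SDS, 30 min agitation at room temperature, A570. Triplicate; % inhibition versus control, IC50 from several concentrations.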

[7] = Selectivity index, ratio of IC50 for mouse J774.1 cells to IC50 for axenic amastigote stage of Leishmania amazonensis MHOM/BR/76/LTB-012; format: toxicity; conditions: read-out: Ratio IC50

O=C(N/N=C/c1ccc2nonc2c1)c1cccnc1
IC50 (Trypanosoma cruzi [1]): > 150 µM | selectivity ratio [2]: < 5.5 | IC50 (Trypanosoma cruzi [3]): > 37.5 µM | Selectivity Index [4]: <2 | MIC [5]: > 93.6 µM | IC50 [6]: 209 µM

Cc1[nH]cnc1C(=O)N/N=C/c1no[n+]([O-])c1C
IC50 (Trypanosoma cruzi [1]): > 150 µM | IC50 (Trypanosoma cruzi [3]): > 40 µM | MIC [5]: > 100 µM | IC50 [6]: > 400 µM

COc1ccc(/C=N/NC(=O)c2no[n+]([O-])c2C)cc1O
IC50 (Leishmania amazonensis): 8.3 µM | MIC [5]: > 85.6 µM | IC50 [6]: > 400 µM | selectivity ratio [7]: > 48

O=C(N/N=C/c1c(-c2ccccc2)no[n+]1[O-])c1cnn(-c2ccccc2)c1
IC50 (Trypanosoma cruzi [1]): > 150 µM | IC50 (Trypanosoma cruzi [3]): > 26.7 µM | Selectivity Index [4]: <0.6 | MIC [5]: > 66.8 µM | IC50 [6]: 41.7 µM

Cc1c(C(=O)N/N=C/c2ccccn2)no[n+]1[O-]
IC50 (Trypanosoma cruzi [1]): > 150 µM | IC50 (Trypanosoma cruzi [3]): > 40.5 µM | MIC [5]: > 101 µM | IC50 [6]: > 400 µM

NNC(=O)c1cccnc1 [NICOTINIC ACID HYDRAZIDE]
IC50 (Trypanosoma cruzi [1]): > 150 µM | IC50 (Trypanosoma cruzi [3]): > 73 µM

Cc1c(C(=O)N/N=C/c2c(-c3ccccc3)no[n+]2[O-])no[n+]1[O-]
IC50 (Trypanosoma cruzi [1]): 25.1 µM | IC50 (Trypanosoma cruzi [3]): > 30.3 µM | MIC [5]: > 75.8 µM | IC50 [6]: > 400 µM

Cc1c(C(=O)N/N=C/c2cccc(O)c2)no[n+]1[O-]
IC50 (Trypanosoma cruzi [1]): > 150 µM | IC50 (Leishmania amazonensis): 4.5 µM | IC50 (Trypanosoma cruzi [3]): > 38.2 µM | MIC [5]: > 95.4 µM | IC50 [6]: > 400 µM | selectivity ratio [7]: > 89

Cc1c(/C=N/NC(=O)c2no[n+]([O-])c2C)no[n+]1[O-]
IC50 (Trypanosoma cruzi [1]): 81.3 µM | IC50 (Trypanosoma cruzi [3]): > 37.5 µM | MIC [5]: > 93.6 µM | IC50 [6]: > 400 µM

COc1ccc(/C=N/NC(=O)c2no[n+]([O-])c2C)cc1OC
MIC [5]: > 81.6 µM | IC50 [6]: > 400 µM

COc1cc(/C=N/NC(=O)c2no[n+]([O-])c2C)cc(OC)c1OC
MIC [5]: > 74.4 µM | IC50 [6]: > 300 µM

CC(=O)Nc1ccc(/C=N/NC(=O)c2no[n+]([O-])c2C)cc1
IC50 (Trypanosoma cruzi [1]): > 150 µM | IC50 (Trypanosoma cruzi [3]): > 33 µM | Selectivity Index [4]: <3 | MIC [5]: > 82.5 µM | IC50 [6]: 235 µM

Cc1c(C(=O)N/N=C/c2ccc(C(=O)O)cc2)no[n+]1[O-]
IC50 (Trypanosoma cruzi [1]): > 150 µM | IC50 (Trypanosoma cruzi [3]): > 34.5 µM | MIC [5]: > 86.2 µM | IC50 [6]: > 300 µM

NNC(=O)c1cnn(-c2ccccc2)c1
IC50 (Trypanosoma cruzi [3]): > 49.5 µM

Cc1c(/C=N/NC(=O)c2cccnc2)no[n+]1[O-]
IC50 (Trypanosoma cruzi [1]): > 150 µM | IC50 (Trypanosoma cruzi [3]): > 40.5 µM | MIC [5]: > 101 µM | IC50 [6]: > 400 µM

Cc1c(C(=O)N/N=C/c2ccc3c(c2)OCO3)no[n+]1[O-]
IC50 (Trypanosoma cruzi [1]): > 150 µM | IC50 (Trypanosoma cruzi [3]): > 34.5 µM | MIC [5]: > 86.2 µM | IC50 [6]: > 400 µM

O=C(N/N=C/c1ccc2nonc2c1)c1ccncc1
IC50 (Trypanosoma cruzi [1]): > 150 µM | IC50 (Trypanosoma cruzi [3]): > 37.5 µM | MIC [5]: > 93.6 µM | IC50 [6]: > 400 µM

O=C(N/N=C/c1c(-c2ccccc2)no[n+]1[O-])c1cccnc1
IC50 (Trypanosoma cruzi [1]): 58.9 µM | selectivity ratio [2]: < 6 | IC50 (Trypanosoma cruzi [3]): > 32.4 µM | Selectivity Index [4]: 5 | MIC [5]: 40.5 µM (≈ 12.5 µg/mL) | IC50 [6]: 195 µM

Cc1[nH]cnc1C(=O)N/N=C/c1c(-c2ccccc2)no[n+]1[O-]
IC50 (Trypanosoma cruzi [1]): > 150 µM | IC50 (Trypanosoma cruzi [3]): > 32.1 µM | MIC [5]: > 80.1 µM | IC50 [6]: > 400 µM

Cc1c(C(=O)N/N=C/c2ccc(Br)cc2)no[n+]1[O-]
IC50 (Trypanosoma cruzi [1]): > 150 µM | selectivity ratio [2]: < 5 | IC50 (Trypanosoma cruzi [3]): > 29.6 µM | Selectivity Index [4]: <2 | MIC [5]: > 74 µM | IC50 [6]: 162 µM

Cc1nc2ccccn2c1C(=O)N/N=C/c1ccc2no[n+]([O-])c2c1
IC50 (Trypanosoma cruzi [1]): > 150 µM | selectivity ratio [2]: < 4 | IC50 (Trypanosoma cruzi [3]): > 30.9 µM | Selectivity Index [4]: 1.8 | MIC [5]: 77.2 µM (≈ 26 µg/mL) | IC50 [6]: 141 µM

Cc1c(C(=O)N/N=C/c2ccc3no[n+]([O-])c3c2)no[n+]1[O-]
IC50 (Trypanosoma cruzi [1]): > 150 µM | IC50 (Trypanosoma cruzi [3]): > 32.9 µM | Selectivity Index [4]: >5 | MIC [5]: 82.2 µM (≈ 25 µg/mL) | IC50 [6]: > 400 µM

Cc1c(C(=O)N/N=C/c2ccco2)no[n+]1[O-]
IC50 (Trypanosoma cruzi [1]): > 150 µM | IC50 (Trypanosoma cruzi [3]): > 42.4 µM | MIC [5]: > 106 µM | IC50 [6]: > 400 µM

Cc1c(C(=O)N/N=C/c2ccc(C(F)(F)F)cc2)no[n+]1[O-]
IC50 (Trypanosoma cruzi [1]): > 150 µM | IC50 (Trypanosoma cruzi [3]): > 31.9 µM | MIC [5]: > 79.6 µM | IC50 [6]: > 400 µM

Cc1c(C(=O)NN)no[n+]1[O-]
IC50 (Trypanosoma cruzi [1]): > 50 µM | IC50 (Trypanosoma cruzi [3]): > 62.3 µM

Cc1c(C(=O)N/N=C/c2ccc([N+](=O)[O-])s2)no[n+]1[O-]
IC50 (Trypanosoma cruzi [1]): 50 µM | IC50 (Trypanosoma cruzi [3]): > 33.7 µM | Selectivity Index [4]: >10 | MIC [5]: 42.1 µM (≈ 12.5 µg/mL) | IC50 [6]: > 400 µM

COC(=O)c1no[n+]([O-])c1C
IC50 (Trypanosoma cruzi [1]): > 50 µM | IC50 (Trypanosoma cruzi [3]): > 62.3 µM

Cc1c(/C=N/NC(=O)c2cnn(-c3ccccc3)c2)no[n+]1[O-]
IC50 (Trypanosoma cruzi [1]): > 150 µM | IC50 (Trypanosoma cruzi [3]): > 32.1 µM | Selectivity Index [4]: <4 | MIC [5]: > 80.1 µM | IC50 [6]: 295 µM

Cc1c(C(=O)N/N=C/c2ccccc2O)no[n+]1[O-]
IC50 (Trypanosoma cruzi [1]): 39.8 µM | selectivity ratio [2]: < 6 | IC50 (Trypanosoma cruzi [3]): > 38.7 µM | Selectivity Index [4]: <3 | MIC [5]: > 95.4 µM | IC50 [6]: 246 µM

Cc1nc2ccccn2c1C(=O)NN
IC50 (Trypanosoma cruzi [1]): > 150 µM | IC50 (Leishmania amazonensis): 29.8 µM | IC50 (Trypanosoma cruzi [3]): > 52.6 µM | selectivity ratio [7]: > 13

Cc1c(C(=O)N/N=C/c2ccc([N+](=O)[O-])o2)no[n+]1[O-]
IC50 (Trypanosoma cruzi [1]): 50.1 µM | selectivity ratio [2]: < 2 | IC50 (Trypanosoma cruzi [3]): > 35.6 µM | Selectivity Index [4]: 1.5 | MIC [5]: 44.5 µM (≈ 12.5 µg/mL) | IC50 [6]: 68 µM

NNC(=O)c1ccncc1 [ISONIAZID]
IC50 (Trypanosoma cruzi [1]): > 150 µM | Selectivity Index [4]: >1000 | MIC [5]: 0.4 µM (≈ 0.0549 µg/mL) | IC50 [6]: > 400 µM

NNC(=O)c1ccc2c(c1)OCO2
IC50 (Trypanosoma cruzi [1]): > 150 µM | IC50 (Trypanosoma cruzi [3]): > 55.6 µM

Cc1c(C(=O)N/N=C/c2ccccc2)no[n+]1[O-]
IC50 (Trypanosoma cruzi [1]): 151 µM | IC50 (Trypanosoma cruzi [3]): > 40.7 µM | MIC [5]: > 102 µM | IC50 [6]: > 400 µM

Cc1c(C(=O)N/N=C/c2ccc(N(C)C)cc2)no[n+]1[O-]
IC50 (Trypanosoma cruzi [1]): > 150 µM | selectivity ratio [2]: < 3 | IC50 (Trypanosoma cruzi [3]): > 34.6 µM | Selectivity Index [4]: <1.5 | MIC [5]: > 86.5 µM | IC50 [6]: 129 µM
